Experimental data reported in ChEMBL document CHEMBL3352278, “Design and discovery of 5-hydroxy-6-oxo-1,6-dihydropyrimidine-4-carboxamide inhibitors of HIV-1 integrase” (Bioorg Med Chem, 2014).

Key:
[1] = molecular target: T1, Human immunodeficiency virus type 1 integrase (Human immunodeficiency virus 1, UniProt Q7ZJM1); experiment: Inhibition of HIV1 recombinant wild type integrase 3'-processing activity by gel-based assays
[2] = molecular target: T1, Human immunodeficiency virus type 1 integrase; experiment: Inhibition of HIV1 recombinant wild type integrase strand transfer activity by gel-based assay
[3] = Retention time of the compound by HPLC; assay type: physicochemical
[4] = system: Human immunodeficiency virus 1; experiment: Antiviral activity against wild-type HIV1 3B infected in human MT4 cells assessed as inhibition of viral cytopathic effect by MTT assay; assay type: functional, organism-based; conditions: Human immunodeficiency virus 1, 3B
Procedure, shortened: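 MT-4 cells infected with 100–300 CCID50 of titrated HIV-1 IIIB stock in the presence of 5-fold serial dilutions of compound (DMSO stocks, diluted in DMSO). Protection against virus-induced cytopathic effect read by MTT; EC50 taken as the concentration giving 50% protection.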

[5] = Cytotoxicity against human MT4 cells assessed as cell viability by MTT assay; assay type: cell-based
Procedure, shortened: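 Uninfected MT-4 cells run in parallel with the antiviral assay, exposed to 5-fold serial dilutions of compound. Viability read by MTT; CC50 is the concentration reducing viability by 50%.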

[6] = Therapeutic index, ratio of CC50 for human MT4 cells to EC50 for HIV1 3B infected in human MT4 cells; assay type: cell-based; conditions: HIV1 3B infected MT4 cells, read-out: Ratio CC50/EC50
Procedure, shortened: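 Computed as CC50/EC50, both from parallel MTT assays in MT-4 cells, with and without infection by 100–300 CCID50 HIV-1 IIIB, using 5-fold serial compound dilutions.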

T1 sequence (Q7ZJM1 whole entry): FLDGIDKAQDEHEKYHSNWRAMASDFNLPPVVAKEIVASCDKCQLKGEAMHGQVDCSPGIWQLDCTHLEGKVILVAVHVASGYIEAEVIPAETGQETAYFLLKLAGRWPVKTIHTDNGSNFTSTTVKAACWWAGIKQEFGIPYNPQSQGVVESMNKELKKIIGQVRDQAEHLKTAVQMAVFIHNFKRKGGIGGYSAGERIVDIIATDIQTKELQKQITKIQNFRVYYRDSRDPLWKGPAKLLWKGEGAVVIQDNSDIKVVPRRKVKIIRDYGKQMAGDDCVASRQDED

SMILES | IC50 [1] [µM] | IC50 [2] [µM] | Retention_time [3] [min] | EC50 [4] [µM] | CC50 [5] [µM] | selectivity ratio [6]
O=C(NCc1ccc(F)cc1)c1nc(Cc2ccc(F)cc2)[nH]c(=O)c1O | > 20 | 10 | 2.989 |  |  | 
O=C(NCc1ccc(F)cc1)c1nc(-c2ccccc2)[nH]c(=O)c1O | 17 | 1 | 2.378 |  |  | 
O=C(NCc1ccccc1F)c1nc(-c2ccc(F)cc2)[nH]c(=O)c1O | 20 | 7 | 2.395 | 7.81 | 28.5 | 4
O=C(NCc1ccccc1)c1nc(-c2ccccc2)nc(O)c1O | > 20 | 8 | 2.288 | 5.65 | 50.7 | 9
O=C(NCc1cc(F)c(F)c(F)c1)c1nc(-c2ccc(F)cc2)[nH]c(=O)c1O | 14 | 8 | 3.549 | 4.64 | 34.5 | 7
Cc1ccc(CNC(=O)c2nc(-c3ccc(F)cc3)[nH]c(=O)c2O)cc1C | 16 | 0.5 | 6.437 | 2.7 | 33.5 | 12
O=C(NCc1ccc(F)cc1)c1nc(-c2ccccc2F)[nH]c(=O)c1O | 16 | 2 | 2.949 |  |  | 
O=C(NCc1ccc(F)cc1)c1nc(-c2cccc(F)c2)[nH]c(=O)c1O | 5 | 1 | 2.379 |  |  | 
O=C(NCCc1ccc(F)cc1)c1nc(-c2ccc(F)cc2)[nH]c(=O)c1O | 17 | 4 | 4.748 | > 30 | 30 | 
O=C(NCc1cccc(F)c1)c1nc(-c2ccc(F)cc2)[nH]c(=O)c1O | 20 | 3 | 4.349 | 7.34 | 49.5 | 7
O=C(NCc1cccc(Cl)c1F)c1nc(-c2ccc(F)cc2)[nH]c(=O)c1O | 13 | 1.4 | 2.309 | 2.61 | 48 | 18

Now from value to compound, other results behind:

IC50 [1] [µM] | IC50 [2] [µM] | Retention_time [3] [min] | SMILES | EC50 [4] [µM] | CC50 [5] [µM] | selectivity ratio [6]
3 | 1 | 2.385 | O=C(NCc1ccc(F)cc1)c1nc(-c2ccc(Br)cc2)[nH]c(=O)c1O |  |  | 
5 | 2 | 2.306 | O=C(NCc1ccc(F)cc1)c1nc(-c2ccc(Cl)cc2)[nH]c(=O)c1O |  |  | 
20 | 1.4 | 5.251 | O=C(NCc1cccc(Cl)c1)c1nc(-c2ccc(F)cc2)[nH]c(=O)c1O | 1.91 | 35 | 18
> 20 | 6 | 2.846 | O=C(NCc1ccc(O)cc1)c1nc(-c2ccc(F)cc2)[nH]c(=O)c1O | 6.71 | 49 | 7
17 | 1 | 4.39 | O=C(NCc1ccc(F)c(F)c1)c1nc(-c2ccc(F)cc2)[nH]c(=O)c1O | 5.17 | 31 | 6
11 | 0.5 | 5.373 | O=C(NCc1ccc(Br)cc1)c1nc(-c2ccc(F)cc2)[nH]c(=O)c1O | 11 | 47.5 | 4
16 | 2 | 4.134 | COc1ccc(CNC(=O)c2nc(-c3ccc(F)cc3)[nH]c(=O)c2O)cc1 | 7.61 | 44 | 6
9 | 0.8 | 5.03 | O=C(NCc1ccc(Cl)cc1)c1nc(-c2ccc(F)cc2)[nH]c(=O)c1O | 8.1 | 44 | 5
6 | 4 | 3.56 | O=C(NCc1ccc(F)c(Cl)c1)c1nc(-c2ccc(F)cc2)[nH]c(=O)c1O | 1.3 | 45.5 | 35
12 | 0.6 | 4.075 | O=C(NCc1ccc(F)cc1)c1nc(-c2ccc(F)cc2)[nH]c(=O)c1O | 1.72 | 44 | 26
